In the library only some 3.6% were active in any assay of this set; here they are far more common.
NadD block – inhibitors of Staphylococcus aureus NadD; purified NadD enzyme, colorimetric absorbance read-out; inhibition, % at 20 µM; actives 0.78% (n = 360,000); in the data active = inhibition above about 26%
SENP1 FRET inh – inhibitors of human SENP1 SUMO protease catalytic domain; Q9P0U3; recombinant SENP1 catalytic domain, CyPet-SUMO1-YPet FRET cleavage; inhibition, % at 10 µM; actives 0.21% (n = 360,000); AID 624204;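 active = inhibition at least 30% at 10 µM, raw YFP signal under a set limit, fluorescence ratio 0.5 to 1.5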;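 note: 0% = enzyme with DMSO and 100% = no enzyme wells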
Target sequence (Q9P0U3 419-644 limits assumed): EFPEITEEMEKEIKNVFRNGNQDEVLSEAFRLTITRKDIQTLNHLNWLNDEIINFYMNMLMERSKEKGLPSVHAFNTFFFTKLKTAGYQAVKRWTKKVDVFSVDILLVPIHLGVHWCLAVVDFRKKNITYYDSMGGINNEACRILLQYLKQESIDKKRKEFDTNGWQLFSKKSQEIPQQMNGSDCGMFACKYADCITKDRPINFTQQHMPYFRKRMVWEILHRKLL
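Test system: recombinant human SENP1 catalytic domain, His6-tagged / Medium: pH 8 Tris buffer with EDTA, NaCl, BME, BSA, NP40, catalase / Also added: SUMO1 FRET substrate flanked by Cypet and Ypet, 25 nM / Times: 50 min reaction at room temperature / Signal: FRET, CFP and YFP emission / Control set: no-enzyme low control and enzyme-plus-DMSO high control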
ATG4B inhibitor – inhibitors of human ATG4B cysteine protease; ATG4B cleavage of LC3-PLA2, NBD-HPC fluorescence, 1 h; AID 504462; actives 0.51% (n = 340,000); Q9Y4P1; inhibition, % at 8.33 µM; in the data active = inhibition above about 40%
Target sequence (Q9Y4P1 whole entry, looked up): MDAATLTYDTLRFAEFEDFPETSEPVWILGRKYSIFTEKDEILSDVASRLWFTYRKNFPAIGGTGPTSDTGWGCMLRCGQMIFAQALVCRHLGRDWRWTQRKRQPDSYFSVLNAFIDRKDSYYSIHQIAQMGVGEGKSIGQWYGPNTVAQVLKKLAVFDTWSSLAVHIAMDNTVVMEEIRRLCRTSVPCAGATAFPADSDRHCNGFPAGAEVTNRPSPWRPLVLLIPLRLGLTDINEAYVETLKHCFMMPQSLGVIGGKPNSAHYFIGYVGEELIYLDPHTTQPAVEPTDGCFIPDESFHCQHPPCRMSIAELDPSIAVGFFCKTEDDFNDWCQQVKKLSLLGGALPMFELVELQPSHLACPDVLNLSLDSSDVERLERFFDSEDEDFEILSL
NR3A LBD binder – modulates the human NR3A ligand-binding domain. actives 2.5% (n = 340,000). Tm shift relative to glycine control, % at 25 µM. NR3A LBD differential scanning fluorimetry, Tm shift; 0% = protein alone, 100% = glycine-bound protein;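 active = melting temperature shift of at least 10% of the positive control shift, at one fixed dose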
UCH37 inh – human UCH37 deubiquitinating enzyme inhibition | Q9Y5K5 | purified proteasome/UCH37, Ub-AMC cleavage fluorescence | inhibition, % (test concentration not listed) | actives 0.33% (n = 330,000) | AID 588478;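 active = mean inhibition over replicate wells above about 20%, limit read from the data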;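 note: 0% = compound-free wells with enzyme and 100% = wells lacking proteasome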
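Material: human UCH37 enzyme supplied as purified proteasome complex. Measure: % inhibition of Ub-AMC cleavage fluorescence. Medium: pH 7.4 Tris-HCl (50 mM) with ovalbumin, ATP-MgCl2, DTT. Times: 30 min preincubation with enzyme, 25 min cleavage at room temperature. Detection: AMC fluorescence intensity at 355/460 nm.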
Starred values were filed as active, the others as inactive; . = no result shown.

SMILES | NadD block | SENP1 FRET inh | ATG4B inhibitor | NR3A LBD binder | UCH37 inh
C=CCn1c(=C2C(=O)N(CC)C(=S)N2C)sc(=C2Sc3cc(OC)ccc3N2C)c1=O | . | . | . | . | 3
CCOC(=O)c1sc(N(Cc2ccccc2)C(=O)COC(=O)c2ccc(O)cc2)nc1C | 2 | -9 | 14 | 29* | -1
O=[N+]([O-])c1cc(-c2csc(NCCc3nc4cc(C(F)(F)F)ccc4n3CCCO)n2)ccc1Cl | 0 | 5 | -1 | 17* | 0
COc1cccc(NC(=O)c2ncn[nH]2)c1 | 3 | -1 | -4 | 0 | 1
Cc1ccc(N(CC(=O)O)S(C)(=O)=O)cc1Cl | 0 | 2 | 9 | 12* | 0
CC(C)C1Nc2ccc(S(N)(=O)=O)cc2C2C=CCC21 (stereo not drawn) | 5 | -21 | -11 | 2 | 4
CC(C)CCN=CC1=C(O)CC(c2ccccc2)CC1=O (stereo not drawn) | -3 | 1 | 0 | -2 | .
O=C(C1=NN[C@@H]2C(=O)N(c3cccc(C(F)(F)F)c3)C(=O)[C@H]12)C(c1ccccc1)c1ccccc1 | 14 | 0 | 27 | 16* | 5
O=C(CSc1nc2c(c(=O)n1-c1ccc(Br)cc1)SCC2)Nc1nccs1 | 14 | 0 | 57* | 6 | 6
O=C(Nc1cc(S(=O)(=O)N2CCOCC2)ccc1O)c1ccc(NS(=O)(=O)c2ccc(Cl)s2)cc1 | -2 | 2 | 7 | 19* | 4
O=C(O)CC(NC(=O)c1ccccc1NC(=O)c1ccccc1)C(=O)O (stereo not drawn) | 4 | 0 | -4 | 28* | -1
Oc1ccc(-c2csc(Nc3ccccn3)n2)c(O)c1 | -7 | 4 | -8 | 36* | -1
Cc1cccc2c(N)c3c(nc12)N(C)CC3 | -2 | -14 | -2 | 16* | .
CC(C)C[C@H]1CN([C@@H](Cc2ccccc2)CN2CCC[C@@H]2CN2C(=O)C(=O)NC[C@@H]2Cc2ccc(O)cc2)C(=O)C(=O)N1CC1CCCCC1 | 12 | 3 | . | . | .
O=C(N/N=C\c1cccc(Cl)c1)c1ccc(Cn2cc(Br)c([N+](=O)[O-])n2)o1 | 8 | 4 | -3 | 12* | .
CCN(CC)S(=O)(=O)c1cccc(-c2n[nH]c(=S)n2N=Cc2ccc(C(=O)OC)cc2)c1 | . | . | . | . | -1
CN(C)c1ccc(C(=O)OCC(=O)Nc2ccc(S(N)(=O)=O)cc2)cc1 | 4 | 1 | 3 | 2 | -3
Cc1ccc(C(=O)Nc2ccccc2C(=O)NC(CC(=O)O)C(=O)O)cc1 (stereo not drawn) | 3 | 2 | -8 | 2 | 6
Cc1ccc(C=NNC(=O)c2nnn(-c3nonc3N)c2CSc2ccccc2)o1 | . | . | . | . | 0
Cc1cc(C)c2oc(C(=O)Nc3ccc(S(=O)(=O)N4CCC(C)CC4)cc3)cc(=O)c2c1 | 17 | 0 | -20 | 0 | -1
Cc1cc(-c2csc(N)n2)c(C)n1-c1ccc(Cl)c(Cl)c1 | 36* | 19 | 28 | -7 | 2
O=C(NN=Cc1ccc([N+](=O)[O-])o1)C(=O)Nc1ccc(C(=O)O)cc1 | . | . | . | . | 12
CN(Cc1c(C(=O)N/N=C/c2ccccc2F)nnn1-c1nonc1N)c1ccccc1 | 13 | 0 | -12 | 12* | .
O=C(NN=C1CCc2ccccc21)C1CC1 | . | . | . | . | 3
O=C(NN=Cc1ccc(O)cc1)c1cc(C23CC4CC(CC(C4)C2)C3)[nH]n1 | . | . | . | . | -1
SMILES | NadD block | SENP1 FRET inh | ATG4B inhibitor | NR3A LBD binder | UCH37 inh
Cc1cc(C(=O)CN2C(=O)c3ccccc3C2=O)c(C)n1C1CC1 | 0 | 0 | -6 | 17* | 3
COc1ccc(-n2c(C)cc(-c3csc(N)n3)c2C)cc1 | 33* | 16 | 1 | -5 | 5
S=C(NC1CC1)N1CCc2ccccc2C1 | 5 | 2 | -2 | -1 | 6
CC(C)(C)c1cc(C(=O)NN=Cc2ccncc2)n[nH]1 | . | . | . | . | 4
CC(C)(C)NC(=O)NC(=O)COC(=O)c1cccc(NS(=O)(=O)c2ccc(F)c(F)c2)c1 | -4 | -1 | -3 | 0 | 6
N#CC1=C(N)N2C(=C(C#N)C1c1ccc(Br)cc1)Nc1ccccc12 (stereo not drawn) | . | . | 13 | 23* | -10
COc1ccc(CN(C(=S)Nc2ccccc2)C2CC(=O)N(c3ccc(Cl)cc3)C2=O)cc1 (stereo not drawn) | 5 | 2 | -21 | 24* | 4
COc1ccccc1OCCn1cc(C=NNC(N)=S)c2ccccc21 | . | . | . | . | 7
O=C(NNC(=O)C1CCN(S(=O)(=O)c2ccc(Cl)cc2)CC1)c1ccc(S(=O)(=O)N2CCCCC2)cc1 | 8 | 1 | -1 | 22* | -1
Cc1ccc(O)c(C(=O)c2cnn(C(=O)Cc3csc(C)n3)c2)c1 | 2 | -10 | 43* | -2 | -49
Cc1cccnc1Nc1nc(-c2ccccn2)cs1 | -2 | 2 | -7 | -7 | 3
CCCCCC(=O)Nc1cccc(C2=NOC3(C2)C[C@H](C(N)=O)N(C(=O)[C@H]2CCC(=O)N2)C3)c1 (stereo partly drawn) | -10 | 2 | -6 | 12* | 0
Cc1cc(C)n2nc(C(=O)NN=Cc3ccc(O)cc3)nc2n1 | . | . | . | . | 3
Cc1cccc(Nc2nc(N)nc(-c3oc4ccccc4c3C)n2)c1 | 10 | 0 | 6 | 4 | -11
Cc1ccc(NC(=O)c2cccc(S(=O)(=O)N3CCN(c4ccccc4)CC3)c2)nc1 | 3 | 1 | -2 | 28* | 0
COc1cc(C=NO)ccc1OCc1ccc([N+](=O)[O-])cc1 | . | . | . | . | 5
CCCOC(=O)c1ccc(Oc2cn[nH]c2-c2ccc(O)cc2O)cc1 | 1 | 1 | 10 | 34* | 9
COc1ccccc1NC(=O)c1cc2ccc(O)cc2o/c1=N\O | 1 | -24 | -30 | 36* | .
O=C(CCN1C(=O)/C(=C/c2cccs2)SC1=S)Nc1ccccc1O | 4 | 7 | 8 | 15* | 2
Cc1cc2c(C)nc(NN=Cc3ccc(F)cc3)nc2o1 | . | . | . | . | -12
O=C(Nc1ccc(N2CCOCC2)cc1)c1ccc2nc(-c3ccco3)c(-c3ccco3)nc2c1 | 10 | -39 | 11 | -3 | 10
COC(=O)c1ccc(-c2nc3cc(Cl)c(N)cc3s2)cc1 | 8 | -14 | 3 | 1 | -38
O=[N+]([O-])c1ccc(NN=Cc2ccc(O)c(O)c2O)c(S(=O)(=O)N2CCOCC2)c1 | . | . | . | . | 3
Cc1occc1C(=O)NN=Cc1ccc(OCc2ccccc2)cc1 | . | . | . | . | 4
CCOC(=O)/C(N=Nc1ccc(C(=O)O)cc1[N+](=O)[O-])=C(\C)O | 2 | 1 | 0 | 1 | 23*
SMILES | NadD block | SENP1 FRET inh | ATG4B inhibitor | NR3A LBD binder | UCH37 inh
CCCC(C)=NNc1nc2c(c(=O)n(C)c(=O)n2C)n1C | . | . | . | . | 4
COC(=O)c1sc(SC)c2c1CC(C)(C)CC2=NO | . | . | . | . | 1
O=C(NNS(=O)(=O)c1ccc(Br)cc1)c1sccc1-n1cccc1 | 4 | -1 | -8 | 14* | 5
Cc1ccc(-c2cc(C(=O)N/N=C/c3c(C)nn(-c4ccccc4)c3C)n[nH]2)s1 | 11 | 1 | -14 | 15* | .
Cc1cc(C)c(C=NNC(N)=O)c(C)c1C=NNC(N)=O | . | . | . | . | 3
O=C(Oc1ccccc1-c1csnn1)c1cccs1 | -2 | 2 | -5 | -2 | 0

From PubChem
